Data reported in ChEMBL document CHEMBL1817572, “New, potent, selective, and short-acting peptidic V1a receptor agonists” (J Med Chem, 2011).
Bridge positions count the residues as written; N and C are the ends. Square brackets hold non-standard residues; d marks the D form. Peptide text beside a SMILES is read from it. * marks the point of attachment. Ala(cPent) = N[C@@H](CC1CCCC1)C(=O)O; Orn(Pr) = CCCNCCC[C@H](N)C(=O)O; NHCH(CH2OH)2 = OCC(CO)N*; Orn = NCCC[C@H](N)C(=O)O; Dab = NCC[C@H](N)C(=O)O

Legend:
Oxytocin receptor = biological target: T1, Oxytocin receptor (Homo sapiens, UniProt P30559); assay: Agonist activity at human OT receptor expressed in CHO-K1 cells by luciferase reporter gene assay; type: functional, cell-based
T1 sequence (P30559 whole entry): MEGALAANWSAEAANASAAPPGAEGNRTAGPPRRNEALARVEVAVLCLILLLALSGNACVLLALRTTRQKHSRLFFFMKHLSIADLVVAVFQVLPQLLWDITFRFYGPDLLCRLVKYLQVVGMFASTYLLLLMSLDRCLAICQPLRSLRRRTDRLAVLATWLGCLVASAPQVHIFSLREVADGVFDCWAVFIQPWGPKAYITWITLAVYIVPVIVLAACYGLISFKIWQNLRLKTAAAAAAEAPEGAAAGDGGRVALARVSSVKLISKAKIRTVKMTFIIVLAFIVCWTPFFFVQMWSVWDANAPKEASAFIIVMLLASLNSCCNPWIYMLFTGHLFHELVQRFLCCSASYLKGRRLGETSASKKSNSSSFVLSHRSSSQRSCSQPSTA

Vasopressin V2 receptor [1] = biological target: T2, Vasopressin V2 receptor (Homo sapiens, UniProt P30518); assay: Agonist activity at recombinant human vasopressin V2 receptor expressed in HEK293 cells by luciferase reporter gene assay; type: functional, cell-based
Homo sapiens [2] = species: Homo sapiens; assay: Selectivity ratio of EC50 for human oxytocin receptor to EC50 for human vasopressin V1a receptor
Vasopressin V1b receptor = biological target: T3, Vasopressin V1b receptor (Homo sapiens, UniProt P47901); assay: Agonist activity at recombinant human vasopressin V1b receptor expressed in Flp-In-293 cells by luciferase reporter gene assay; type: functional, cell-based; conditions: read-out: EC50
T3 sequence (P47901 whole entry): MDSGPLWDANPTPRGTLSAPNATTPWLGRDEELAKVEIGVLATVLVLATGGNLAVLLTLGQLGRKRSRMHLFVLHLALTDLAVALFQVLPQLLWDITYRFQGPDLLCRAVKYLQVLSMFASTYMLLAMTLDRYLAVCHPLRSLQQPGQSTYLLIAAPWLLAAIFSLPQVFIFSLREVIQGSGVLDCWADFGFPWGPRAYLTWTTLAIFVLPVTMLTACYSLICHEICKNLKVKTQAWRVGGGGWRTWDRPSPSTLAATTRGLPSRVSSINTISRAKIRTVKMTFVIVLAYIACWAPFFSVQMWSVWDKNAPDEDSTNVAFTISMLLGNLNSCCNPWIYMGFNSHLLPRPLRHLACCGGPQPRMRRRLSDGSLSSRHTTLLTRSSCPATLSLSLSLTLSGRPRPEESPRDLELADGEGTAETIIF
Procedure, shortened: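 Reporter gene assays in HEK293 cells transiently cotransfected with V1a (human or rat) or human V2 receptor vector plus NFAT-luciferase (V1a) or CRE-luciferase (V2) reporter; V1b in Flp-In-293 stably expressing receptor, OT in CHO-K1 stably expressing receptor, both transiently transfected with NFAT-luciferase. Two days post-transfection, peptides added for 5 h at 37 °C, lysis with luciferin, luminescence read.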

[3] = biological target: Vasopressin V1a/V2 (Homo sapiens) (UniProt P30518+P37288); assay: Selectivity ratio of EC50 for human vasopressin V2 receptor to EC50 for human vasopressin V1a receptor
Homo sapiens [4] = species: Homo sapiens; assay: Selectivity ratio of EC50 for human vasopressin V1b receptor to EC50 for human vasopressin V1a receptor
Rattus norvegicus [5] = assay: Vasoconstriction in Wistar rat assessed as assessed as decay in vasopressive duration of action at 3 nmol/kg, iv bolus measured over 10 sec interval; type: functional
Procedure, shortened: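 Fasted male Wistar rats (206–340 g) under isoflurane, then thiobutabarbital 150 mg/kg ip, ventilated, 37–38 °C, with carotid pressure and jugular dosing. Dibenamine 1.8 mg/rat iv pretreatment. Sequence: iv boluses (0.5 mL/kg) of heparinized vehicle, then two reference doses of 0.1 nmol/kg, then two test doses; one matches the reference diastolic pressure rise. Relative duration = reference decay rate / test decay rate; mean ± SEM.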

Vasopressin V1a receptor [6] = biological target: Vasopressin V1a receptor (Rattus norvegicus, UniProt P30560); assay: Agonist activity at recombinant rat vasopressin V1a receptor expressed in HEK293 cells by luciferase reporter gene assay; type: functional, cell-based; conditions: read-out: EC50
Vasopressin V1a receptor [7] = biological target: T4, Vasopressin V1a receptor (Homo sapiens, UniProt P37288); assay: Agonist activity at recombinant human vasopressin V1a receptor expressed in HEK293 cells by luciferase reporter gene assay; type: functional, cell-based; conditions: read-out: EC50
Target sequence in this assay (P37288 whole entry): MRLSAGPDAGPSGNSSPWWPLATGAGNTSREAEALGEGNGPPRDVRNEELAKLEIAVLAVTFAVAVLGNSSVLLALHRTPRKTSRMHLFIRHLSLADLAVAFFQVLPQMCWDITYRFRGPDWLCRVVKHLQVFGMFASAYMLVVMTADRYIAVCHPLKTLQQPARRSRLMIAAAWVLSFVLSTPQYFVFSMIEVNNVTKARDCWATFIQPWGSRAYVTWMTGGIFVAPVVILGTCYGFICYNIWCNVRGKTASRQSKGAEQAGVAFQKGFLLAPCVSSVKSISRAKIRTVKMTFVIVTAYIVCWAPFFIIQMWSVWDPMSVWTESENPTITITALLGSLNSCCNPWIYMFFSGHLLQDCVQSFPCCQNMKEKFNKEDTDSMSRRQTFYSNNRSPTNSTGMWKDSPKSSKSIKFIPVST

Vasopressin V1a receptor [8] = biological target: T4, Vasopressin V1a receptor; assay: Partial agonist activity at recombinant human vasopressin V1a receptor expressed in HEK293 cells by luciferase reporter gene assay; type: functional, cell-based
Procedure, shortened: (§1)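 Same luciferase reporter systems (OT in stable CHO-K1, V1b in stable Flp-In-293, each with transient NFAT-luciferase; V1a in HEK293 with NFAT-luciferase, V2 in HEK293 with CRE-luciferase). Peptides added for 5 h at 37 °C two days post-transfection, luminescence read. Partial agonism means efficacy <70%.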
Target sequence in this assay (P37288 whole entry, looked up): as the sequence (P37288 whole entry) above

[9] = biological target: T5, Vasopressin V1b receptor (Homo sapiens) (UniProt P47901); assay: Partial agonist activity at recombinant human vasopressin V1b receptor expressed in Flp-In-293 cells by luciferase reporter gene assay; type: functional, cell-based; procedure, shortened: as §1
T5 sequence (whole entry): T3 sequence (P47901 whole entry)

[10] = biological target: T6, Oxytocin receptor (Homo sapiens) (UniProt P30559); assay: Partial agonist activity at human OT receptor expressed in CHO-K1 cells by luciferase reporter gene assay; type: functional, cell-based; procedure, shortened: as §1
T6 sequence (whole entry): T1 sequence (P30559 whole entry)

Rattus norvegicus [11] = assay: Vasoconstriction in Wistar rat assessed as decay in vasopressive duration of action at 0.3 nmol/kg, iv bolus measured over 10 sec interval; type: functional; parameters: unit not given here
Vasopressin V2 receptor [12] = biological target: T2, Vasopressin V2 receptor; assay: Partial agonist activity at recombinant human vasopressin V2 receptor expressed in HEK293 cells by luciferase reporter gene assay; type: functional, cell-based; procedure, shortened: as §1

Chain of Vasopressin V1a receptor (Rattus norvegicus, UniProt P30560) (P30560 whole entry): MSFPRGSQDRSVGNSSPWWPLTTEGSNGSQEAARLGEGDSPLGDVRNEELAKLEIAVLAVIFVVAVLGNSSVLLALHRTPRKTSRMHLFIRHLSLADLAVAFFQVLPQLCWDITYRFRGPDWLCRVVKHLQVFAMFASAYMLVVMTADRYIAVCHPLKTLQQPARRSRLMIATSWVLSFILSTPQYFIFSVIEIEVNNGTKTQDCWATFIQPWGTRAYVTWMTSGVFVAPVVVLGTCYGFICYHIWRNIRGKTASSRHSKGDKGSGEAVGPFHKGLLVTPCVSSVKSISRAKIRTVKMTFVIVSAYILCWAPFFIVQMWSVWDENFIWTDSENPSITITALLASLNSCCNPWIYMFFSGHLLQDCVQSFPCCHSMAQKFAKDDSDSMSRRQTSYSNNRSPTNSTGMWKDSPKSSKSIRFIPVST
T2 sequence (P30518 whole entry): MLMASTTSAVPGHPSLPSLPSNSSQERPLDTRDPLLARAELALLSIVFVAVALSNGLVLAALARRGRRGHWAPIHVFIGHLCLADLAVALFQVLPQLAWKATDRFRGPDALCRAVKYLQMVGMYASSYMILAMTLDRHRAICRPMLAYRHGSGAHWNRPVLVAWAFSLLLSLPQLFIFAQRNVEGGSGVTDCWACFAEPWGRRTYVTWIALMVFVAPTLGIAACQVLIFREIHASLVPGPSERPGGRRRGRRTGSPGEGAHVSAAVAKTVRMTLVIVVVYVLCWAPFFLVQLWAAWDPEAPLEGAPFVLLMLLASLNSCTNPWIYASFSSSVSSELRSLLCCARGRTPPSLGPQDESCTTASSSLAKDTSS
Chain of Vasopressin V1a/V2 (Homo sapiens) (P30518 whole entry, looked up): as the sequence (P30518 whole entry) above
Chain of Vasopressin V1a/V2 (Homo sapiens) (P37288 whole entry, looked up): as the sequence (P37288 whole entry) above

Row | SMILES | EC50 (Oxytocin receptor; cho-k1, read-out: EC50) [nM] | EC50 (Oxytocin receptor; read-out: pEC50 (converted)) [nM] | EC50 (Vasopressin V2 receptor [1]; hek293, read-out: EC50) [nM] | EC50 (Vasopressin V2 receptor [1]; read-out: pEC50 (converted)) [nM] | Ratio EC50 (Homo sapiens [2]) | EC50 (Vasopressin V1b receptor) [nM] | Ratio EC50 [3] | Ratio EC50 (Homo sapiens [4]) | EC50 (Vasopressin V1a receptor [6]) [nM] | EC50 (Vasopressin V1a receptor [7]) [nM] | Efficacy (Vasopressin V1a receptor [8]) [%] | Efficacy [9] [%] | Time (Rattus norvegicus [5]) [unitless ratio] | EC50 (Vasopressin V2 receptor [1]; read-out: EC50) [nM] | EC50 (Oxytocin receptor; read-out: EC50) [nM] | Efficacy [10] [%] | Time (Rattus norvegicus [11]) | Efficacy (Vasopressin V2 receptor [12]) [%]
1 | CC[C@H](C)[C@@H]1NC(=O)[C@H](Cc2ccccc2)NC(=O)[C@@H](N)CSSC[C@@H](C(=O)N2CCC[C@H]2C(=O)N[C@@H](CCCN)C(=O)NCC(N)=O)NC(=O)[C@H](CC(N)=O)NC(=O)[C@H](CC(=O)NC(CO)CO)NC1=O (H-CFID(NHCH(CH2OH)2)NCP[Orn]G-NH2; disulfide 1-6) | > 10000 | > 10000 | > 10000 | > 10000 | > 620 | 62 | > 620 | 3.8 | – | 16 | < 70 | < 70 | – | – | – | – | – | –
2 | CC[C@H](C)[C@@H]1NC(=O)[C@H](Cc2ccccc2)NC(=O)[C@@H](N)CSSC[C@@H](C(=O)N2CCC[C@H]2C(=O)N[C@@H](CCCNC(C)C)C(=O)NCC(N)=O)NC(=O)[C@H](CC(N)=O)NC(=O)[C@H](CCCC(N)=O)NC1=O [SELEPRESSIN] | – | 1100 | – | – | 450 | 340 | 1100 | 140 | 0.55 | 2.4 | – | – | – | 2700 | 1100 | < 70 | 1.4 | < 70

The next lines start with results.

Row | EC50 (Oxytocin receptor; cho-k1, read-out: EC50) [nM] | EC50 (Oxytocin receptor; read-out: pEC50 (converted)) [nM] | EC50 (Vasopressin V2 receptor [1]; hek293, read-out: EC50) [nM] | EC50 (Vasopressin V2 receptor [1]; read-out: pEC50 (converted)) [nM] | Ratio EC50 (Homo sapiens [2]) | EC50 (Vasopressin V1b receptor) [nM] | Ratio EC50 [3] | Ratio EC50 (Homo sapiens [4]) | EC50 (Vasopressin V1a receptor [6]) [nM] | EC50 (Vasopressin V1a receptor [7]) [nM] | Efficacy (Vasopressin V1a receptor [8]) [%] | Efficacy [9] [%] | SMILES | Time (Rattus norvegicus [5]) [unitless ratio] | EC50 (Vasopressin V2 receptor [1]; read-out: EC50) [nM] | EC50 (Oxytocin receptor; read-out: EC50) [nM] | Efficacy [10] [%] | Time (Rattus norvegicus [11]) | Efficacy (Vasopressin V2 receptor [12]) [%]
3 | > 10000 | > 10000 | > 10000 | > 10000 | > 7100 | 29 | > 7100 | 20 | 8.2 | 1.4 | – | – | CC[C@H](C)[C@@H]1NC(=O)[C@H](Cc2ccccc2)NC(=O)[C@@H](N)CSSC[C@@H](C(=O)N2CCC[C@H]2C(=O)N[C@@H](CCCN)C(=O)NCC(N)=O)NC(=O)[C@H](CC(N)=O)NC(=O)[C@H](CC(N)=O)NC1=O (H-CFINNCP[Orn]G-NH2; disulfide 1-6) | 1.4 | – | – | – | – | –
4 | > 10000 | > 10000 | – | – | > 12000 | 20 | 1500 | 25 | 4.2 | 0.8 | – | – | CC[C@H](C)[C@@H]1NC(=O)[C@H](CC2CCCC2)NC(=O)[C@@H](N)CSSC[C@@H](C(=O)N2CCC[C@H]2C(=O)N[C@@H](CCN)C(=O)NCC(N)=O)NC(=O)[C@H](CC(N)=O)NC(=O)[C@H](CCC(N)=O)NC1=O (H-C[Ala(cPent)]IQNCP[Dab]G-NH2; disulfide 1-6) | 2.3 | 1200 | – | – | – | –
5 | > 10000 | > 10000 | > 10000 | > 10000 | > 6600 | 31 | > 6600 | 20 | – | 1.5 | – | < 70 | CCCNCCC[C@H](NC(=O)[C@@H]1CCCN1C(=O)[C@@H]1CSSC[C@H](N)C(=O)N[C@@H](Cc2ccccc2)C(=O)N[C@@H]([C@@H](C)CC)C(=O)N[C@@H](CC(N)=O)C(=O)N[C@@H](CC(N)=O)C(=O)N1)C(=O)NCC(N)=O (H-CFINNCP[Orn(Pr)]G-NH2; disulfide 1-6) | – | – | – | – | – | –
